According to ChEMBL document CHEMBL3526154, “Metabolism, pharmacokinetics, tissue distribution, and stability studies of the prodrug analog of an anti-hepatitis B virus dinucleoside phosphorothioate” (Drug Metab Dispos, 2012):

Experiments:
Format in all cases: ADME, organism-based
Conditions in all cases: in vivo; call rule not given here
Rattus norvegicus [1] = experiment: Drug recovery in male Sprague-Dawley rat at 10 mg/kg, po administered as single dose measured after 24 hrs by liquid scintillation counting analysis; design: dose 10 mg/kg, route oral
Outline: (§1)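 Rats got a single i.v. bolus or oral gavage dose of [³⁵S]-prodrug at 5 ml/kg over a 24 h study. Radioactivity in blood, tissues, carcass, urine and feces measured by liquid scintillation counting. Total recovery given as % of administered dose at 24 h.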

[2] = Drug excretion in female Sprague-Dawley rat feces at 10 mg/kg, po administered as single dose measured at 0 to 1 hr post-dose by liquid scintillation counting analysis; design: dose 10 mg/kg, route oral
Outline: (§2)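 Single [³⁵S]-prodrug dose to rats, i.v. tail-vein bolus (PEG 400/saline vehicle) or oral gavage (citric acid buffer pH 2.5), 5 ml/kg. Urine and feces collected ~1, 4 and 24 h postdose. Radioactivity counted by liquid scintillation and expressed as % of administered dose. Mean and S.D. from nine rats per sex.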

Rattus norvegicus [3] = experiment: Terminal half life in female Sprague-Dawley rat at 10 mg/kg, iv administered as bolus dose by liquid scintillation counting analysis; design: dose 10 mg/kg, route intravenous
Outline: (§3)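 Radioactivity in plasma from rats given a single [35S]-labelled dose, iv (tail vein, 25% PEG 400/75% saline) or oral gavage (0.05 M citric acid, pH 2.5), sampled at 1, 4 and 24 h, measured by liquid scintillation as µg-Eq/ml. Elimination t1/2 and Tmax were derived by noncompartmental analysis with sparse sampling, from nine male and nine female rats.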

Heart = experiment: Drug uptake in Sprague-Dawley rat heart at 10 mg/kg, iv administered as bolus dose measured at 1 to 24 hrs post-dose by liquid scintillation counting analysis; design: dose 10 mg/kg, route intravenous
Outline: (§4)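 Single i.v. tail-vein bolus or oral gavage of [³⁵S]-prodrug to rats, 5 ml/kg. Euthanised by i.p. pentobarbital overdose at 1, 4 or 24 h. Retro-orbital blood collected; liver, lung, kidney, heart, brain and spleen frozen. Tissues homogenised, solubilised and counted by liquid scintillation. Radioactivity given as µg-Eq/g and % of dose.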

[4] = Drug excretion in male Sprague-Dawley rat urine at 10 mg/kg, iv administered as bolus dose measured at 4 to 24 hrs post-dose by liquid scintillation counting analysis; design: dose 10 mg/kg, route intravenous; outline: as §2
Liver [5] = experiment: Drug uptake in Sprague-Dawley rat liver at 10 mg/kg, po administered as single dose measured at 4 hrs post-dose by liquid scintillation counting analysis; design: dose 10 mg/kg, route oral
Outline: (§5)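 [35S]-labelled prodrug given once to rats, iv bolus via tail vein (25% PEG 400/75% saline) or oral gavage (0.05 M citric acid buffer, pH 2.5), 5 ml/kg. Rats euthanised at 1, 4 or 24 h. Liver, lung, kidney, heart, brain, spleen, tail and retro-orbital plasma were collected. Samples were homogenised and solubilised, and radioactivity was counted by liquid scintillation. Values are µg-equivalent/ml or g and % of dose.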

Plasma = experiment: Drug uptake in Sprague-Dawley rat plasma at 10 mg/kg, po administered as single dose measured at 4 hrs post-dose by liquid scintillation counting analysis; design: dose 10 mg/kg, route oral; outline: as §5
[6] = Drug excretion in male Sprague-Dawley rat urine at 10 mg/kg, iv administered as bolus dose measured at 1 to 4 hrs post-dose by liquid scintillation counting analysis; design: dose 10 mg/kg, route intravenous; outline: as §2
Liver [7] = experiment: Drug uptake in Sprague-Dawley rat liver at 10 mg/kg, iv administered as bolus dose measured at 1 to 24 hrs post-dose by liquid scintillation counting analysis; design: dose 10 mg/kg, route intravenous; outline: as §5
[8] = Drug excretion in male Sprague-Dawley rat feces at 10 mg/kg, po administered as single dose measured at 0 to 1 hr post-dose by liquid scintillation counting analysis; design: dose 10 mg/kg, route oral; outline: as §2
[9] = Drug excretion in female Sprague-Dawley rat urine at 10 mg/kg, iv administered as bolus dose measured at 0 to 24 hrs post-dose by liquid scintillation counting analysis; design: dose 10 mg/kg, route intravenous; outline: as §2
Lung = experiment: Drug uptake in Sprague-Dawley rat lung at 10 mg/kg, po administered as single dose measured at 4 hrs post-dose by liquid scintillation counting analysis; design: dose 10 mg/kg, route oral; outline: as §5
Rattus norvegicus [10] = experiment: Drug recovery in female Sprague-Dawley rat at 10 mg/kg, iv administered as bolus dose measured after 24 hrs by liquid scintillation counting analysis; design: dose 10 mg/kg, route intravenous; outline: as §1
[11] = Drug excretion in female Sprague-Dawley rat feces at 10 mg/kg, po administered as single dose measured at 0 to 24 hrs post-dose by liquid scintillation counting analysis; design: dose 10 mg/kg, route oral; outline: as §2
[12] = Drug excretion in male Sprague-Dawley rat urine at 10 mg/kg, iv administered as bolus dose measured at 0 to 1 hr post-dose by liquid scintillation counting analysis; design: dose 10 mg/kg, route intravenous; outline: as §2
[13] = Drug excretion in female Sprague-Dawley rat feces at 10 mg/kg, iv administered as bolus dose measured at 0 to 24 hrs post-dose by liquid scintillation counting analysis; design: dose 10 mg/kg, route intravenous; outline: as §2
[14] = Drug excretion in female Sprague-Dawley rat feces at 10 mg/kg, po administered as single dose measured at 4 to 24 hrs post-dose by liquid scintillation counting analysis; design: dose 10 mg/kg, route oral; outline: as §2
[15] = Drug excretion in male Sprague-Dawley rat feces at 10 mg/kg, po administered as single dose measured at 0 to 24 hrs post-dose by liquid scintillation counting analysis; design: dose 10 mg/kg, route oral; outline: as §2
Rattus norvegicus [16] = experiment: Tmax in female Sprague-Dawley rat at 10 mg/kg, po administered as single dose by liquid scintillation counting analysis; design: dose 10 mg/kg, route oral; outline: as §3
Kidney [17] = experiment: Drug uptake in Sprague-Dawley rat kidney at 10 mg/kg, iv administered as bolus dose measured at 1 to 24 hrs post-dose by liquid scintillation counting analysis; design: dose 10 mg/kg, route intravenous; outline: as §4
[18] = Drug excretion in female Sprague-Dawley rat urine at 10 mg/kg, iv administered as bolus dose measured at 1 to 4 hrs post-dose by liquid scintillation counting analysis; design: dose 10 mg/kg, route intravenous; outline: as §2
[19] = Drug excretion in male Sprague-Dawley rat urine at 10 mg/kg, po administered as single dose measured at 4 to 24 hrs post-dose by liquid scintillation counting analysis; design: dose 10 mg/kg, route oral; outline: as §2
[20] = Drug excretion in male Sprague-Dawley rat urine at 10 mg/kg, po administered as single dose measured at 1 to 4 hrs post-dose by liquid scintillation counting analysis; design: dose 10 mg/kg, route oral; outline: as §2
Kidney [21] = experiment: Drug uptake in Sprague-Dawley rat kidney at 10 mg/kg, po administered as single dose measured at 4 hrs post-dose by liquid scintillation counting analysis; design: dose 10 mg/kg, route oral; outline: as §5
[22] = Drug excretion in male Sprague-Dawley rat feces at 10 mg/kg, iv administered as bolus dose measured at 0 to 24 hrs post-dose by liquid scintillation counting analysis; design: dose 10 mg/kg, route intravenous; outline: as §2
[23] = Drug excretion in male Sprague-Dawley rat feces at 10 mg/kg, po administered as single dose measured at 1 to 4 hrs post-dose by liquid scintillation counting analysis; design: dose 10 mg/kg, route oral; outline: as §2
Brain = experiment: Drug uptake in Sprague-Dawley rat brain at 10 mg/kg, iv administered as bolus dose measured at 1 to 24 hrs post-dose by liquid scintillation counting analysis; design: dose 10 mg/kg, route intravenous; outline: as §4
[24] = Drug excretion in female Sprague-Dawley rat urine at 10 mg/kg, po administered as single dose measured at 0 to 1 hr post-dose by liquid scintillation counting analysis; design: dose 10 mg/kg, route oral; outline: as §2

## CO[C@@H]1[C@H](OP(=O)(OC[C@H]2O[C@@H](n3cnc4c(N)ncnc43)C[C@@H]2O)[35S]COC(=O)OC(C)C)[C@@H](CO)O[C@H]1n1ccc(=O)[nH]c1=O (stereo partly drawn)
Rattus norvegicus [1]
  Drug recovery: 83%
[2]
  Drug excretion: 0.02%
Rattus norvegicus [3]
  beta t1/2: 9 h
Heart
  Drug uptake: <= 0.5%
[4]
  Drug excretion: 29.6%
Liver [5]
  Drug uptake: Active
Plasma
  Drug uptake: Active
[6]
  Drug excretion: 11.33%
Liver [7]
  Drug uptake: Active
[8]
  Drug excretion: 0.01%
[9]
  Drug excretion: 58.94%
Lung
  Drug uptake: Active
Rattus norvegicus [10]
  Drug recovery: 84.9%
[11]
  Drug excretion: 2.72%
[12]
  Drug excretion: 22.83%
[13]
  Drug excretion: 9.44%
[14]
  Drug excretion: 2.68%
[15]
  Drug excretion: 35.71%
Rattus norvegicus [16]
  Tmax: 4 h
Kidney [17]
  Drug uptake: Active
[18]
  Drug excretion: 6.34%
[19]
  Drug excretion: 33.73%
[20]
  Drug excretion: 0.86%
Kidney [21]
  Drug uptake: Active
[22]
  Drug excretion: 16.9%
[23]
  Drug excretion: 0.01%
Brain
  Drug uptake: <= 0.5%
[24]
  Drug excretion: 0.16%
